The values below come from ChEMBL document CHEMBL1129691, “Synthesis and structure-DNA binding relationship analysis of DNA triple-helix specific intercalators” (J Med Chem, 1996).

Each structure is given as a SMILES string.

Tested on in one series: not listed separately
Description: PKa value of the N in quinoline ring is determined in 1-cm UV cell titreated with HCl or NaOH. The series is classed as physicochemical. Particulars: buffer. In short, it runs like this:
(§1)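 UV-monitored pH titration with HCl or NaOH. Sample is dihydrobromide salt or free base (0.01 mM) in nanopure water with NaCl (4 mM) and EDTA (0.1 mM). UV-vis spectra (220-450 nm) recorded after each addition. pH range spans at least 2 units either side of pKa, at least two points per pH unit. Absorbance at the wavelength of greatest change is normalized and plotted against pH.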
By pKa is commonly meant the negative logarithm of the acid dissociation constant. Turning to `CNCCN(C)c1cc(-c2ccc3ccccc3c2)nc2ccccc12`, the pKa was 6.2.
`CN(C)CCSc1cc(-c2ccc3ccccc3c2)nc2ccccc12` registered a pKa of 4.4.
As for `CN(C)CCNc1cc(-c2ccc3ccccc3c2)nc2ccccc12`, the pKa was 7.1.
Take `CN1CCN(c2cc(-c3ccc4ccccc4c3)nc3ccccc23)CC1`: the pKa is 5.6.

Tested on in another series: not listed separately
Description: PKa value of the side chain terminal amino is determined in 1-cm UV cell titreated with HCl or NaOH. The series is classed as physicochemical. The following applies: buffer. In short, it runs like this:
as §1
As to `CNCCN(C)c1cc(-c2ccc3ccccc3c2)nc2ccccc12`, the pKa was greater than 8.
On the same count and under the same terms, with `CN(C)CCSc1cc(-c2ccc3ccccc3c2)nc2ccccc12` the figure was greater than 8.
Regarding `CN(C)CCNc1cc(-c2ccc3ccccc3c2)nc2ccccc12`, the pKa was greater than 8.
Regarding `CN1CCN(c2cc(-c3ccc4ccccc4c3)nc3ccccc23)CC1`, the pKa is greater than 8.

The next series relates to Nucleic Acid. Put plainly: Temperature (delta Tm) for DNA triplex to duplex and single stranded transitions [Poly(dT.dA.dT) to Poly(dA.dT) and Poly(dT)]. The series is classed as nucleic-acid assay.
Conditions: not given
In short, it runs like this: (§2)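 Thermal melting in PIPES buffer (0.01 M PIPES, 0.001 M EDTA, 0.2 M NaCl, pH 7.0). Duplex poly(dA·dT) and triplex poly(dT·dA·dT) are formed by adding DNA stock to buffer. Compound is added at a molar ratio of 0.3 per nucleic acid base (saturating). ΔTm = Tm(complex) − Tm(free DNA), estimated error ±0.5 °C.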
As a reminder, the ΔTm is the shift of the melting midpoint relative to a reference. For the compound `CN(C)CCNc1cc(-c2ccccc2)nc2ccccc12`, the thermal shift (ΔTm) stood at 11.9 °C.
As to `CNCCN(C)c1cc(-c2ccc3ccccc3c2)nc2ccccc12`, the ΔTm was determined as 24.1 °C.
For the compound `CN(C)CCSc1cc(-c2ccc3ccccc3c2)nc2ccccc12`, the ΔTm worked out at 18.6 °C.
The same measure, in the same setting: with `CN(C)CCN(C)c1cc(-c2cccs2)nc2ccccc12` the figure was 3 °C.
Take `CN(C)CCNc1cc(-c2ccc3ccccc3c2)nc2ccccc12`: the ΔTm was 35.6 °C.
On the same count and under the same terms, under `CNCCN(C)c1cc(-c2ccc3cc(C)ccc3c2)nc2ccccc12` stands 23 °C; under `Cc1ccc2cc(-c3cc(N4CCN(C)CC4)c4ccccc4n3)ccc2c1`, 15.5 °C.
`CNCCN(C)c1cc(-c2ccc3c(c2)Nc2ccccc2S3)nc2ccccc12`: the ΔTm was determined as 20.8 °C.
In the case of `CN1CCN(c2cc(-c3ccccc3)nc3ccccc23)CC1`, the ΔTm came to 3.2 °C.
For the compound `CN1CCN(c2cc(-c3ccc4ccccc4c3)nc3ccccc23)CC1`, the ΔTm is 19.1 °C.
The same measure, in the same setting: under `CN(C)CCN(C)C(=O)c1cc(-c2ccc3ccccc3c2)nc2ccccc12` stands 2.1 °C.
As to `Cc1ccc2cc(-c3cc(N(C)CCN(C)C)c4ccccc4n3)ccc2c1`, the ΔTm was 19 °C.
For the compound `Cc1ccc2cc(-c3cc(NCCN(C)C)c4ccccc4n3)ccc2c1`, the ΔTm is 32.9 °C.
Turning to `CN(C)CCNc1cc(-c2ccc3c(ccc4ccccc43)c2)nc2ccccc12`, the ΔTm came to 35.3 °C.
Turning to `CN(C)CCNc1cc(-c2ccc3c(c2)Nc2ccccc2S3)nc2ccccc12`, the ΔTm amounted to 33.1 °C.
Regarding `CN(C)CCNc1cc(-c2cccc3ccccc23)nc2ccccc12`, the ΔTm amounted to 1.9 °C.
Regarding `CN(C)CCNc1cc(-c2cccs2)nc2ccccc12`, the ΔTm is 9.4 °C.
As to `CN1CCN(c2cc(-c3ccc4c(ccc5ccccc54)c3)nc3ccccc23)CC1`, the ΔTm was 18.6 °C.

The next series has as its system Nucleic Acid. Put plainly: Temperature (delta Tm) for DNA duplex denaturation evaluated by thermal melting. The series is classed as nucleic-acid assay.
Conditions: not given
The gist of the method: as §2
Consider `CN(C)CCNc1cc(-c2ccccc2)nc2ccccc12`, for which the shift in melting temperature (ΔTm) came out at 0.3 °C.
Same read-out and setting: with `CNCCN(C)c1cc(-c2ccc3ccccc3c2)nc2ccccc12` the figure was 0.2 °C; with `CN(C)CCSc1cc(-c2ccc3ccccc3c2)nc2ccccc12`, 0.2 °C; with `CN(C)CCN(C)c1cc(-c2cccs2)nc2ccccc12`, 0 °C.
Take `CN(C)CCNc1cc(-c2ccc3ccccc3c2)nc2ccccc12`: the thermal shift (ΔTm) is 5.5 °C.
Regarding `CNCCN(C)c1cc(-c2ccc3cc(C)ccc3c2)nc2ccccc12`, the shift in melting temperature (ΔTm) stood at 0.5 °C.
For `Cc1ccc2cc(-c3cc(N4CCN(C)CC4)c4ccccc4n3)ccc2c1`, the ΔTm was 0.4 °C.
The same measure, in the same setting: with `CNCCN(C)c1cc(-c2ccc3c(c2)Nc2ccccc2S3)nc2ccccc12` the figure was 1.5 °C.
The same measure, in the same setting: under `CN1CCN(c2cc(-c3ccccc3)nc3ccccc23)CC1` stands 0 °C; under `CN1CCN(c2cc(-c3ccc4ccccc4c3)nc3ccccc23)CC1`, 0.4 °C.
Consider `CN(C)CCN(C)C(=O)c1cc(-c2ccc3ccccc3c2)nc2ccccc12`, for which the ΔTm worked out at 0 °C.
On to `Cc1ccc2cc(-c3cc(N(C)CCN(C)C)c4ccccc4n3)ccc2c1`, for which the ΔTm amounted to 0.4 °C.
The same measure, in the same setting: with `Cc1ccc2cc(-c3cc(NCCN(C)C)c4ccccc4n3)ccc2c1` the figure was 2.2 °C; with `CN(C)CCNc1cc(-c2ccc3c(ccc4ccccc43)c2)nc2ccccc12`, 5.2 °C.
With `CN(C)CCNc1cc(-c2ccc3c(c2)Nc2ccccc2S3)nc2ccccc12`, the ΔTm is 2.4 °C.
Regarding `CN(C)CCNc1cc(-c2cccc3ccccc23)nc2ccccc12`, the ΔTm stood at 0.1 °C.
Same read-out and setting: with `CN(C)CCNc1cc(-c2cccs2)nc2ccccc12` the figure was 0.7 °C; with `CN1CCN(c2cc(-c3ccc4c(ccc5ccccc54)c3)nc3ccccc23)CC1`, 0.3 °C.
